Screens (PubChem BioAssay)
In the library only some 2.9% were active in any assay of this set; here they are far more common.
SENP6 block: SENP6 protease inhibitors, primary screen, biochemical, luminescence, uHTS; Sentrin-specific protease 6 (Homo sapiens), Q9GZR1; Recombinant SENP6 catalytic domain, aminoluciferin luminescence; inhibition, % at 10 µM; 330,000 tested, 1.8% active;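 active = inhibition above about 50% at the single tested dose, limit read from the data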;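 note: plate controls were DMSO wells with enzyme for no effect and DMSO wells lacking enzyme for full effect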
HSP90 inh: HSP90 inhibitors, primary screen, cell lysate, luminescence; inhibition, % at 5.6 µM; Heat shock protein HSP 90 (rabbit reticulocyte lysate; luciferase refolding); Rabbit reticulocyte lysate, luciferase refolding luminescence, 3 h; AID 1789, 2009; 290,000 tested, 0.91% active;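 active = inhibition above the screen-wide mean plus 3 SD, computed separately per campaign, cut at about 16% in these data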;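 note: 0% = DMSO wells and 100% = 60 µM geldanamycin wells; inhibitors lower the luminescence because luciferase stays unfolded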
SENP8 block-1: human SENP8 protease inhibitors, primary screen, biochemical, fluorescence, Nedd8 protein substrate, uHTS; 360,000 tested, 0.64% active; AID 602440, 2012; Sentrin-specific protease 8 (Homo sapiens), Q96LD8; inhibition, % at 20 µM; recombinant SENP8; in the data active = inhibition mostly above about 40%, no sharp cut-off; inactive = mostly below about 27%
Target sequence (Q96LD8 whole entry, looked up): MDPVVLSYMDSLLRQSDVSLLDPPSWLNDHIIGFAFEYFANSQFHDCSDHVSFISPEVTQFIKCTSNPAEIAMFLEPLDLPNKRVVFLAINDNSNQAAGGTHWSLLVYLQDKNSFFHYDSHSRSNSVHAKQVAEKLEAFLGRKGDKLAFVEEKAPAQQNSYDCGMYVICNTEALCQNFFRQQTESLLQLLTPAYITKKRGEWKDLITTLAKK
SENP7 block: SENP7 protease inhibitors, primary screen, biochemical, luminescence, uHTS. inhibition, % at 5 µM. 330,000 tested, 1.5% active. recombinant SENP7, Z-RLRGG-aminoluciferin luminescence, 40 min. Sentrin-specific protease 7 (Homo sapiens), Q9BQF6;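 active = inhibition above about 50% at the single test dose, limit read from the data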;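 note: plate controls were DMSO with enzyme for no effect and no enzyme buffer wells for full effect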
SENP8 block-2: SENP8 protease inhibitors, primary screen, biochemical, luminescence; AID 2540, 2010; inhibition, % at 10 µM; 330,000 tested, 1.2% active; purified SENP8, Z-RLRGG-aminoluciferin cleavage; in the data active = inhibition above about 50%
SENP1 FRET inh: human SENP1 catalytic domain inhibitors, primary screen, biochemical, FRET, uHTS. Sentrin-specific protease 1 (Homo sapiens), Q9P0U3. recombinant SENP1 catalytic domain, CyPet-SUMO1-YPet FRET cleavage. inhibition, % at 10 µM. 360,000 tested, 0.21% active;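 active = inhibition at least 30% at 10 µM, raw YFP signal under a set limit, fluorescence ratio 0.5 to 1.5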;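 note: 0% = enzyme with DMSO and 100% = no enzyme wells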
Target sequence (Q9P0U3 419-644 limits assumed): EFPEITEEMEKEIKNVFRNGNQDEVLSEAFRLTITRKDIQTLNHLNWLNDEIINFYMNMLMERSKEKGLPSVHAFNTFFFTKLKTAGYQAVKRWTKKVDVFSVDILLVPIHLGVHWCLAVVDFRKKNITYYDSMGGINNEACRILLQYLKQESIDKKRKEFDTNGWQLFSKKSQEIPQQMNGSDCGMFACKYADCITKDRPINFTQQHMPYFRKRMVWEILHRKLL
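material = recombinant human SENP1 catalytic domain, His6-tagged | quantity = 20 pM enzyme | reagent = 25 nM SUMO1 FRET substrate | compound dosing = 10 µM single point, 0.5% DMSO | timing = 50 min enzyme reaction, room temperature, light-protected | detection = FRET, CFP and YFP emission | control set = no-enzyme low, enzyme-DMSO high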
* hit, by the source's call; i = inactive; nt = no result given.

SMILES | SENP6 block | HSP90 inh | SENP8 block-1 | SENP7 block | SENP8 block-2 | SENP1 FRET inh
N/C(=N\N=C\c1ccc(O)c(O)c1)c1nonc1N | 99* | 3 | 15 | 99* | 96* | -11
Cc1ccc(C(=O)Nc2ccc3nc(C)sc3c2)s1 | 0 | -2 | 20 | 0 | 0 | 1
Cc1ccc2cc(NC(=O)c3cccc(F)c3)ccc2n1 | 58* | 5 | 25 | 40 | 31 | -3
CCCCNC(=O)C1(N2C(=O)c3ccccc3C2=O)CCCC1 | nt | nt | 16 | nt | nt | 2
Cc1cccc(NC(=S)N=Nc2c(O)[nH]c3ccccc23)c1 | -3 | 0 | 42* | 6 | 3 | 7
COCCNc1c(-c2ccc(O)cc2)nc2ccc(Cl)cn12 | -15 | -1 | -486 | 3 | -7 | -11
O=[N+]([O-])c1ccc(Cl)c2c1C1C=CCC1C(c1ccccn1)N2 (centres undefined) | 9 | -2 | 42* | 0 | -6 | 5
CCCCn1c(NC(=O)c2ccccc2)c(C#N)c2nc3ccccc3nc21 | nt | 49* | -278 | nt | nt | -21
O=C(Nc1ccc(F)cc1)c1ccc2snnc2c1 | -1 | -4 | 2 | 2 | 4 | -1
Oc1ccc(-c2csc(Nc3ncccn3)n2)cc1 | 37 | 4 | 10 | 72* | 56* | 2
COc1cccc(C2=Nc3cccc4cccc(c34)N2)c1 | -12 | 3 | 15 | 6 | -4 | -8
COc1ccc(C(=O)N2CCN(c3ccccc3Cl)CC2)cc1S(=O)(=O)NC1CC1 | 4 | nt | 6 | -11 | 2 | 4
Cc1cccc(C(=O)O/N=C(\N)c2cccc([N+](=O)[O-])c2)c1 | 29 | -1 | 12 | 22 | 2 | 2
CC1=NN(c2ccccc2)C(=O)C1N=Nc1ccc(N)cc1 (centres undefined) | 6 | 8 | 61* | 11 | 11 | 10
CCOC(=O)N1CCN(Cc2nc(CC3CC3)no2)CC1 | 1 | -4 | 2 | 6 | -7 | 3
COc1ccccc1N1CCN(C(=O)CCNS(=O)(=O)c2ccc3c(c2)CCC(=O)N3)CC1 | -1 | 16* | 18 | -9 | 1 | 0
O=C(N/N=C/c1ccc([N+](=O)[O-])s1)c1ccccc1 | 50* | 3 | 34 | 15 | 21 | 0
Cc1ccc(N2C(=O)c3ccccc3C2O)nc1 (centres undefined) | nt | 33* | nt | nt | nt | nt
COc1ccc(C[C@H]2CN3C(=NC[C@@H]3Cc3ccccc3)N2CCNC(=O)c2ccc(C)c(Br)c2)cc1 | -9 | 17* | 22 | -4 | -11 | -2
Nc1c(C(=O)N/N=C/c2ccccc2)cnn1-c1ccccc1 | 67* | 1 | 0 | 51* | 49 | 2
O=c1c2c(nc3cc(-c4cccc(F)c4)[nH]n13)CCC2 | 60* | 0 | -270 | 45 | 44 | 2
FC(F)(F)c1ccc(-c2nc3ccccc3s2)cc1 | nt | nt | -27 | nt | nt | 1
O=C(c1cc(F)ccc1F)C1CCCN(C(=O)c2ccc3nccnc3c2)C1 (centres undefined) | 17 | -3 | 7 | 12 | 1 | -1
COc1ccc(NC(=O)c2ocnc2C)cc1OC | -1 | 4 | 12 | -3 | -16 | 2
COc1cc(CNC(C)C23CC4CC(CC(C4)C2)C3)cc(OC)c1OC (centres undefined) | 5 | 2 | 23 | -6 | 4 | 3
SMILES | SENP6 block | HSP90 inh | SENP8 block-1 | SENP7 block | SENP8 block-2 | SENP1 FRET inh
CCOc1ccc(NC(C)c2cc(Cl)ccc2O)cc1 (centres undefined) | -2 | 2 | 46* | -1 | -7 | -1
Cc1ccc(NC(=O)CN2C(=O)S/C(=C/c3ccc(O)c([N+](=O)[O-])c3)C2=O)cc1C | -27 | -5 | 34 | 2 | 31 | 2
COc1ccc(CNc2nc3ccccc3n2C)c(OC)c1 | 40 | -1 | 5 | 61* | 60* | 2
O=C(CCN1C(=O)/C(=C\C=C\c2ccccc2)SC1=S)Nc1cccc(C(=O)O)c1 | 53* | 0 | 24 | -11 | 55* | -11
CCc1ccc(S(=O)(=O)/N=C2\C=C(NS(=O)(=O)c3ccccc3)C(=O)c3ccccc32)cc1 | 5 | 2 | 70* | 16 | 3 | 1
O=[N+]([O-])c1cccc(-c2ccc(C(=S)N3CCN(c4ccccc4)CC3)o2)c1 | -5 | 0 | 32* | -5 | -4 | -8
C#C[C@]1(OC(C)=O)CCC2C3CCC4=CC(=O)CC[C@@H]4C3CC[C@@]21C (some centres undefined) | -16 | -1 | 3 | -9 | -8 | 1
CCn1nc(C)cc1C(=O)NC1CCCc2c1cnn2-c1cc(F)cc(F)c1 (centres undefined) | 5 | -9 | 3 | 0 | 8 | 1
C[C@@H]1CN([C@H](C)CO)C(=O)c2cc(Br)cnc2O[C@@H]1CN(C)Cc1ccc(-c2ccccc2)cc1 | nt | nt | 5 | nt | nt | 1
O=C(Nc1cccc([N+](=O)[O-])c1)c1ccncc1 | 1 | -3 | 9 | -7 | -4 | 0
O=C(CSc1nnc(NC(=O)c2ccccc2Cl)s1)Nc1ccc2c(c1)oc1ccccc12 | 37 | -7 | nt | 82* | 32 | nt
Cc1nnsc1S(=O)c1ccc(Cl)c(Cl)c1 (centres undefined) | -2 | -2 | 15 | 0 | 2 | 1
CCOC(=O)c1cccc(NC(=O)Cn2c(CC(=O)N3CCCC3)nc3ccccc32)c1 | 76* | 0 | nt | 3 | 1 | nt
Nc1nn2cc(-c3ccc(Br)cc3)nc2c2ccccc12 | 87* | 2 | i | 79* | 75* | 0
CCOC(=O)N=S(N)(=O)c1ccccc1 (centres undefined) | 1 | 5 | 7 | 1 | 1 | 1
CCCCN(C(C)=O)c1ccc(S(=O)(=O)NC2=NCCCCC2)cc1NC(C)=O | 0 | nt | 12 | 5 | -11 | -1
COc1cc(-c2nnc(-c3ccccc3)o2)cc(OC)c1OC | -1 | 0 | -494 | 1 | 4 | 0
COCCCn1c(O)c(/C=C2\N=C(C#N)C(=Nc3ccc(C)cc3)O2)sc1=S | 1 | 3 | 13 | 14 | -3 | 54*
Cc1ccn(CCC(=O)Nc2ccc3c(c2)OCO3)n1 | -3 | -3 | 7 | 0 | 5 | -3
Cc1[nH]n(-c2ccccc2)c(=O)c1N=Nc1ccc(Cl)cc1 | 6 | 8 | 39 | 13 | -1 | 4
CCCN1CCC(NC23CC4CC(CC(C4)C2)C3)CC1 | 3 | -3 | nt | 10 | -2 | nt
Oc1ccc2c(c1)OCC1(O)Cc3cc(O)c(O)cc3C21 (centres undefined) | nt | nt | -2 | nt | nt | 31*
